According to ChEMBL document CHEMBL1155030, “Design of novel cyclic altered peptide ligands of myelin basic protein MBP83-99 that modulate immune responses in SJL/J mice” (J Med Chem, 2008):
Activity calls are given as the source filed them. The calls are words filed in the database; no cut-off is given here. Where a SMILES comes first, the peptide text is derived from it.

Assays:
[1] = Induction of IL4 production in SJL/J mouse spleen cells assessed as spot forming unit per 0.5 million cells by ELISpot analysis; assay type: functional
Method in brief: (§1)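 Female SJL/J mice immunized with peptide in CFA or with peptide conjugated to reduced mannan (50 µg intradermal, days 0 and 14). Spleens taken at day 28. 5 × 10^5 cells/well were incubated 24 h at 37 °C with 10 µg/mL recall peptide on anti-IL-4-coated plates, then developed with biotin anti-IL-4, streptavidin-ALP and a colorimetric substrate. Triplicate wells. Reported as SFU/0.5 million cells minus cells-alone background.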

[2] = Effect on MBP83-99 peptide-induced SJL/J mouse spleen cells proliferation assessed as [3H]thymidine incorporation after 6 days; assay type: tissue-based; conditions: 144 h
Method in brief: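 Spleen cells taken 28 days after immunization of female 6-8 week SJL/J mice with native MBP83-99 in CFA. 1 × 10^5 cells/well were cultured 1-6 days at 37 °C with recall peptide (10 µg/ml); cells alone served as background. 1 µCi [3H]thymidine was added per well, 6 h before harvest, one plate per day. Reported as mean cpm of triplicate wells, three mice per group.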

[3] = tested on: spleen; assay: Increase in MBP83-99 peptide-induced IL4 production in SJL/J mouse spleen cells assessed per 0.5 million cells after 24 hrs by ELISpot analysis; assay type: functional, cell-based; method in brief: as §1

Compound | Activity [1] | Activity [2] | Activity [3]
CC[C@H](C)[C@@H]1NC(=O)[C@H](CC(N)=O)NC(=O)[C@H](C)NC(=O)[C@H](Cc2ccccc2)NC(=O)[C@H](Cc2ccccc2)NC(=O)[C@H](Cc2cnc[nH]2)NC(=O)[C@H](C(C)C)NC(=O)[C@H](C(C)C)NC(=O)[C@@H]2CCCN2C(=O)[C@H](CC(N)=O)NC(=O)[C@H](CCC(=O)O)NC(=O)[C@@H]2CCCN2C(=O)[C@H]([C@@H](C)O)NC(=O)[C@H](CCCNC(=N)N)NC(=O)[C@@H]2CCCN2C(=O)[C@H]([C@@H](C)O)NC(=O)[C@H](C(C)C)NC1=O (cyclo(ANIVTPRTPENPVVHFF)) | 70 | – | –
CC[C@H](C)[C@H](NC(=O)[C@H](CC(N)=O)NC(=O)[C@H](CCCCN)NC(=O)[C@H](Cc1ccccc1)NC(=O)[C@H](Cc1ccccc1)NC(=O)[C@H](Cc1c[nH]cn1)NC(=O)[C@@H](NC(=O)[C@@H](NC(=O)[C@@H]1CCCN1C(=O)[C@H](CC(N)=O)NC(=O)[C@@H](N)CCC(=O)O)C(C)C)C(C)C)C(=O)N[C@H](C(=O)N[C@H](C(=O)N1CCC[C@H]1C(=O)N[C@@H](CCCNC(=N)N)C(=O)N[C@H](C(=O)N1CCC[C@H]1C(=O)O)[C@@H](C)O)[C@@H](C)O)C(C)C | – | Active | –
CC[C@H](C)[C@H](NC(=O)[C@H](CC(N)=O)NC(=O)[C@H](CCCCN)NC(=O)[C@H](Cc1ccccc1)NC(=O)[C@H](Cc1ccccc1)NC(=O)[C@H](Cc1cnc[nH]1)NC(=O)[C@@H](NC(=O)[C@@H](NC(=O)[C@@H]1CCCN1C(=O)[C@H](CC(N)=O)NC(=O)[C@@H](N)CCC(=O)O)C(C)C)C(C)C)C(=O)N[C@H](C(=O)N[C@H](C(=O)N1CCC[C@H]1C(=O)N[C@@H](CCCNC(=N)N)C(=O)N[C@H](C(=O)N1CCC[C@H]1C(=O)O)[C@@H](C)O)[C@@H](C)O)C(C)C | – | – | inactive
H-ENPVVHFFANIVTPRTP-OH | 600 | – | inactive
